Assay results from ChEMBL document CHEMBL4321829, “Chagas Disease Drug Discovery: Multiparametric Lead Optimization against Trypanosoma cruzi in Acylaminobenzothiazole Series” (J Med Chem, 2019).
Converted amounts (≈) assume the structure as drawn. The source made the active and inactive calls. The rule behind the calls is not given here.

Assays:
[1] = test system: H9c2; experiment: Cytotoxicity against rat H9c2 cells assessed as reduction in cell viability; assay type: cell-based
[2] = Selectivity index, ratio of IC50 for rat H9c2 cells to IC50 for antitrypanosomal activity against Trypanosoma cruzi Tulahuen trypomastigotes beta-galactosidase infected in rat H9c2 cells; assay type: toxicity, cell-based; details: read-out: Ratio IC50
[3] = test system: Trypanosoma cruzi; experiment: Antitrypanosomal activity against Trypanosoma cruzi Tulahuen trypomastigotes beta-galactosidase infected in rat H9c2 cells measured after 72 hrs by DRAQ5 DNA dye based confocal microscopic analysis; assay type: functional, organism-based; details: H9c2, 72 h
[4] = test system: Trypanosoma cruzi; experiment: Antitrypanosomal activity against tdTomato red expressing Trypanosoma cruzi CL trypomastigotes infected in C57BL/6 mouse at 50 mg/kg administered for 2 days and measured after 4 to 6 days post infection; assay type: functional, organism-based
Method in brief: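 Baseline footpad fluorescence was imaged on day 2. A single 50 mg/kg dose in 1% carboxymethyl cellulose/0.1% Tween 80 was then given. Imaging was repeated at day 4 or 6. IVA was calculated from the treated versus untreated fluorescence change. Controls were 50 mg/kg benznidazole and untreated mice.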

[5] = Kinetic solubility of compound by charged aerosol detection method; assay type: physicochemical; details: read-out: Kinetic_solubility
[6] = Protein binding in mouse plasma at 2 uM after 4 hrs by LC-MS/MS analysis; assay type: ADME, cell-free
Method in brief: (§1)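 Equilibrium dialysis was run in RED inserts with mouse or human plasma at a final concentration of 2 μM, in triplicate. The receiver side held PBS at pH 7.4. Plates were incubated for 4 h at 37 °C at about 150 rpm. Samples were matrix-matched, protein-precipitated and analysed by LC-MS/MS. %PPB = 100 − (buffer/plasma × 100).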

[7] = Ratio of drug level in blood to plasma in human at 1 uM after 1 hr by LC-MS/MS analysis; assay type: ADME, cell-free
Method in brief: (§2)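 Compound at a final 1 μM was mixed into prewarmed mouse or human whole blood at 37 °C. At 0 and 60 min, blood aliquots were lysed with water and matrix-matched with plasma. Samples were precipitated with IS-containing buffer and analysed by LC-MS/MS. The blood/plasma ratio was taken from compound:IS peak-area ratios.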

[8] = Intrinsic clearance in human liver microsomes at 0.5 uM in presence of NADPH measured up to 45 mins by UPLC/MS/MS analysis; assay type: ADME, Microsome; details: 0.75 h
Method in brief: (§3)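 Compound at 0.5 μM was incubated with male CD1 mouse or human liver microsomes (0.5 mg/mL in 50 mM potassium phosphate, pH 7.4). The reaction was started with excess NADPH. Samples were taken at 0 and serial times up to 45 min, quenched in acetonitrile with internal standard and analysed by UPLC/MS/MS. Clint (mL/min/g tissue) was derived from t1/2 of parent remaining. Midazolam was the positive control.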

[9] = Apparent permeability in MDCK-MDR1 cells at 3 uM after 60 mins by LC-MS/MS analysis; assay type: ADME, cell-based, Canis lupus familiaris; details: dog
Method in brief: (§4)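 Papp was measured in MDR1-MDCK monolayers in HBSS at pH 7.4 (n=2), at 3 μM for 60 min. Transport was measured AB and BA, with and without the P-gp inhibitor GF120918. Monolayers were checked by TEER and Lucifer yellow. Analytes were measured by LC-MS/MS as analyte/IS area ratios. Amprenavir, prazosin and propranolol served as references.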

[10] = Protein binding in human plasma at 2 uM after 4 hrs by LC-MS/MS analysis; assay type: ADME, cell-free; method in brief: as §1
[11] = Intrinsic clearance in CD-1 mouse liver microsomes at 0.5 uM in presence of NADPH measured up to 45 mins by UPLC/MS/MS analysis; assay type: ADME, Microsome; details: 0.75 h; method in brief: as §3
[12] = Tmax in C57BL/6 mouse at 50 mg/kg, po after 15 mins to 24 hrs by LC-MS/MS analysis; assay type: ADME, organism-based; details: in vivo
[13] = Half life in CD-1 mouse at 5 mg/kg, iv after 5 mins to 24 hrs by LC-MS/MS analysis; assay type: ADME, organism-based; details: in vivo
Method in brief: (§5)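 Male CD-1 mice (n=3) received a 5 mg/kg i.v. bolus in 5% DMSO/20% encapsine in saline. Blood was drawn at 5, 15, 30 min and 1, 2, 4, 8 and 24 h, diluted 1/2 with water and frozen.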

[14] = Solubility of compound in FASSIF at 1 mg incubated for 4 hrs by HPLC-UV analysis; assay type: physicochemical
Method in brief: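 1 mg of solid compound was shaken in 1 mL FaSSIF at pH 6.5, at 900 rpm for 4 h at room temperature. The suspension was filtered and the supernatant quantified by HPLC-UV against a single-point DMSO standard. The dynamic range was 1–1000 μg/mL.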

[15] = Ratio of drug level in blood to plasma in mouse at 1 uM after 1 hr by LC-MS/MS analysis; assay type: ADME, cell-free; method in brief: as §2
[16] = Cmax in C57BL/6 mouse assessed as 5-Fluoro-6-(trifluoromethyl)benzothiazol-2-amine level at 50 mg/kg, po adminstered via gavage as suspension after 15 mins to 24 hrs by LC-MS/MS analysis; assay type: ADME, organism-based; set-up: dose 50 mg/kg, route oral; details: in vivo
Method in brief: (§6)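 Female C57BL/6 mice (n=3) were gavaged with 50 mg/kg parent compound as a 1% methylcellulose suspension. Whole blood was sampled at 15, 30, 45 min and 1, 2, 4, 8 and 24 h, diluted 1/2 with water and frozen.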

[17] = Cmax in C57BL/6 mouse at 50 mg/kg, po after 15 mins to 24 hrs by LC-MS/MS analysis; assay type: ADME, organism-based; set-up: dose 50 mg/kg, route oral; details: in vivo
[18] = Efflux ratio of apparent permeability across […] in MDCK-MDR1 cells at 3 uM after 60 mins by LC-MS/MS analysis; assay type: ADME, cell-based, Canis lupus familiaris; details: dog, mdck-mdr1, 1 h; method in brief: as §4
[19] = AUCt in C57BL/6 mouse at 50 mg/kg, po after 15 mins to 24 hrs by LC-MS/MS analysis; assay type: ADME, organism-based; set-up: dose 50 mg/kg, time upper 24 hr, time lower 0.25 hr, route oral; details: in vivo
[20] = AUC in C57BL/6 mouse assessed as 5-Fluoro-6-(trifluoromethyl)benzothiazol-2-amine level at 50 mg/kg, po adminstered via gavage as suspension after 15 mins to 24 hrs by LC-MS/MS analysis; assay type: ADME, organism-based; set-up: dose 50 mg/kg, time upper 24 hr, time lower 0.25 hr, route oral; details: in vivo; method in brief: as §6
[21] = Clearance in CD-1 mouse at 5 mg/kg, iv after 5 mins to 24 hrs by LC-MS/MS analysis; assay type: ADME, organism-based; details: in vivo; method in brief: as §5
[22] = Volume of drug distribution at steady state in CD-1 mouse at 5 mg/kg, iv after 5 mins to 24 hrs by LC-MS/MS analysis; assay type: ADME, organism-based; details: in vivo, read-out: Vdss; method in brief: as §5
[23] = test system: Trypanosoma cruzi; experiment: Antitrypanosomal activity against Trypanosoma cruzi Tulahuen C4 trypomastigotes harboring beta-galactosidase infected in mouse 3T3 cells after 90 mins by luminescence based assay; assay type: functional, organism-based; details: Tulahuen C4, NIH3T3, 1.5 h

| Structure (SMILES) | IC50 [1] | selectivity ratio [2] | IC50 [3] | further results |
| --- | --- | --- | --- | --- |
| CC(C)(C)C(=O)Nc1nc2ccc(Cl)cc2s1 | > 50 µM | > 52 | 0.95 µM |  |
| CCN(C(=O)C1CC1)c1nc2ccc(Cl)cc2s1 | > 50 µM | 1 | > 50 µM |  |
| O=C(Nc1nc2cc(F)c(C(F)(F)F)cc2s1)C1CC1 | > 50 µM | > 630 | 0.079 µM | Activity [4]: Active; solubility kinetic [5]: 36 µM (≈ 11 µg/mL); PPB [6]: Active; blood plasma ratio at 1 h, 1 µM [7]: 0.8; CLH [8]: 0.41 mL/min/g; Papp at 1 h, 3 µM [9]: 174 nm/s; PPB [10]: Active; CLH [11]: 5.26 mL/min/g; Tmax [12]: 1.33 h; half-life [13]: 0.97 h; solubility at 4 h [14]: 0.051 mg/mL (≈ 168 µM); blood plasma ratio at 1 h, 1 µM [15]: 1.2; Cmax [16]: 0.634 µg/mL; Cmax [17]: 3.39 µg/mL; Ratio [18]: 1.5; AUC(0-t) [19]: 31.6 µg·h/mL; AUC [20]: 10.06532 µg·h/mL; clearance [21]: 3.5 L/h/kg; Vd [22]: 5.73 L/kg |
| CC(C)(F)C(=O)Nc1nc2cc(F)c(C(F)(F)F)cc2s1 | > 50 µM | > 50 | 1 µM |  |
| CC(C)c1ccc2nc(NC(=O)C3CC3)sc2c1 | > 50 µM | > 50 | 1.19 µM |  |
| CCc1ccc2nc(NC(=O)C3CC3)sc2c1 | > 50 µM | > 357 | 0.14 µM | CLH [8]: 10.4 mL/min/g; CLH [11]: 125 mL/min/g |
| O=C(Nc1nc2cc(C(F)(F)F)c(F)cc2s1)C1CC1 | 46 µM | 1 | 35 µM |  |
| Cc1cc2nc(NC(=O)C3CC3)sc2cc1C(F)(F)F | 36 µM | 1 | 26 µM |  |
| O=C(Nc1nc2ccc(C(F)(F)F)cc2s1)C1CC1 | > 50 µM | > 500 | 0.1 µM | CLH [8]: 0.94 mL/min/g; CLH [11]: 2.71 mL/min/g |
| O=S(=O)(Nc1nc2ccc(C(F)(F)F)cc2s1)C1CC1 | 6.6 µM | < 0.13 | > 50 µM |  |
| COc1cc2nc(NC(=O)C3CC3)sc2cc1C(F)(F)F | > 50 µM | > 2.5 | 20 µM |  |
| CC(=O)N(CCCN(C)C)c1nc2ccc(C)cc2s1 |  |  |  | IC50 [23]: 0.236 µM |
| CC(C)(C)c1ccc2nc(NC(=O)C3CC3)sc2c1 | 32 µM | 4 | 7.85 µM |  |
| CCCC(=O)Nc1nc2ccc(Cl)cc2s1 | > 50 µM | > 11 | 4.73 µM |  |
| O=C(Nc1nc2ccc(Cl)cc2s1)C1CCOC1 (configuration not stated) | > 50 µM | > 11 | 4.4 µM |  |
| N#Cc1cc2nc(NC(=O)C3CC3)sc2cc1C(F)(F)F | 15.5 µM |  | > 50 µM |  |
| O=C(CCO)Nc1nc2ccc(Cl)cc2s1 | > 50 µM | > 3 | 14 µM |  |
| O=C(Nc1nc2ccc(F)cc2s1)C1CC1 | > 50 µM | > 12 | 4.22 µM |  |
| CCS(=O)(=O)c1cc2sc(NC(=O)C3CC3)nc2cc1F | > 50 µM | > 1 | 42 µM |  |
| CC(C)(F)C(=O)Nc1nc2ccc(C(F)(F)F)cc2s1 | > 50 µM | > 384 | 0.13 µM |  |
| O=C(Nc1nc2c(Cl)cccc2s1)C1CC1 | > 50 µM |  | > 50 µM |  |
